The text below walks through data of ChEMBL document CHEMBL1145545, “Discovery of a novel A2B adenosine receptor antagonist as a clinical candidate for chronic inflammatory airway diseases” (J Med Chem, 2008).

For data set [1], the species on record is Homo sapiens. In words: Selectivity for human recombinant adenosine A2B receptor over human recombinant adenosine A1 receptor.
Data set [2] addresses T1, Adenosine receptor A2b (Homo sapiens, UniProt P29275).
T1 sequence (P29275 whole entry): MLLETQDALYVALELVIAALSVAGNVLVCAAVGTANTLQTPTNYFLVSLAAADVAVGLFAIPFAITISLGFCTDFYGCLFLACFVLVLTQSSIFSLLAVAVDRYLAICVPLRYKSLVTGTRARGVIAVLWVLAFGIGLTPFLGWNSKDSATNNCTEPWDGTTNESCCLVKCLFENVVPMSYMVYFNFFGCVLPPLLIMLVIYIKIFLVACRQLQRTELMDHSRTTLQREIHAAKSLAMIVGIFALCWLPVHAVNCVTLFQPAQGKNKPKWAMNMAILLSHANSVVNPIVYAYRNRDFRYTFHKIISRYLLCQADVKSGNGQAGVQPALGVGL
The experiment in a line: Displacement of [3H]ZM-241385 from human recombinant adenosine A2B receptor expressed in HEK293 cells. Format: cell-based. The procedure, abridged:
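Membranes from HEK293 cells stably expressing human A2B receptor; competition with 10 nM radioligand, 50 µg membrane protein, in 50 mM Tris/1 mM EDTA with 1 U/mL adenosine deaminase, 25 °C for 90 min with gentle agitation; filtration, four ice-cold Tris/MgCl2 washes. Nonspecific binding defined with 10 µM unlabelled ligand; Ki calculated.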
On the technique in general: Displacement assays read how much labelled ligand stays bound in the presence of the test substance.

The target of data set [3] is T2, Adenosine receptor A1 (Homo sapiens, UniProt P30542).
T2 sequence (P30542 whole entry): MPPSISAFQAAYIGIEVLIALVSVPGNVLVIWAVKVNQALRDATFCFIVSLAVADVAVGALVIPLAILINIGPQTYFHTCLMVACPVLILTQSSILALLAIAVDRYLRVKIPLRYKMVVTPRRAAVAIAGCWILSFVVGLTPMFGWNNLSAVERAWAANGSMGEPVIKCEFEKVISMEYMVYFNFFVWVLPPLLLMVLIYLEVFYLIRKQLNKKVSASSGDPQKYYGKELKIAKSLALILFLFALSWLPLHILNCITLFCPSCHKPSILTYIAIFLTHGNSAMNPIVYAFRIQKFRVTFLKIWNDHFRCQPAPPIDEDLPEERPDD
The experiment in a line: Displacement of [3H]CPX from human recombinant adenosine A1 receptor expressed in CHO cells. It counts as cell-based. The method in brief: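 CHO cell membranes stably expressing human A1 receptor; 0.5 nM [3H]CPX competed with test compound in 50 mM Tris/1 mM EDTA plus 1 U/mL adenosine deaminase, 25 °C, 90 min, gentle agitation; filtration and four ice-cold Tris/MgCl2 washes. Nonspecific binding defined with 1 µM CPX; Ki values derived.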

Data set [4] concerns the target Adenosine receptor A2a (Homo sapiens, UniProt P29274). The experiment in a line: Displacement of [3H]ZM-241385 from human recombinant adenosine A2A receptor expressed in HEK293 cells. Format: cell-based. The method in brief:
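Membranes from HEK293 cells stably expressing human A2A receptor; 2 nM radioligand competed in 50 mM Tris/1 mM EDTA with 1 U/mL adenosine deaminase for 90 min at 25 °C with agitation; filtration, four ice-cold Tris/MgCl2 washes. Nonspecific binding defined with 1 µM unlabelled ligand; Ki computed.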

Data set [5] deals with T3, Adenosine receptor A3 (Homo sapiens, UniProt P0DMS8).
T3 sequence (P0DMS8 whole entry): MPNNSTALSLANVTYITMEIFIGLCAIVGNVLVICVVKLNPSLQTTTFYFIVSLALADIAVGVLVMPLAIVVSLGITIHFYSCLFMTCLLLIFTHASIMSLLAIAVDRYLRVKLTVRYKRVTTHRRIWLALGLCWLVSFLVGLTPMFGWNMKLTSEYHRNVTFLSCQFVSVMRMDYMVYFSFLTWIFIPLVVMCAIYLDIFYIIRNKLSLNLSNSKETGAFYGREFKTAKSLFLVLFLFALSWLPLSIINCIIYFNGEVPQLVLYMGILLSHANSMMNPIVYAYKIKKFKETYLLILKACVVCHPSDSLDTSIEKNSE
The experiment in a line: Displacement of [125I]ABMECA from human recombinant adenosine A3 receptor expressed in CHO cells. Format: cell-based. The procedure, abridged: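 Human A3 receptor stably expressed in CHO cells; membranes incubated with 0.1 nM 125I-AB-MECA and test compound in 50 mM Tris, 1 mM EDTA, 10 mM MgCl2 plus 1 U/mL adenosine deaminase, 25 °C, 90 min; filtration, four ice-cold washes. Nonspecific binding defined with 1 µM IB-MECA; Ki determined.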

The species named for data set [6] is Homo sapiens. The experiment in a line: Selectivity for human recombinant adenosine A2B receptor over human recombinant adenosine A2A receptor.
The species entered for data set [7] is Homo sapiens. In words: Selectivity for human recombinant adenosine A2B receptor over human recombinant adenosine A3 receptor.
Data set [8] has as its target T4, Adenosine receptor A2b (Mus musculus) (UniProt Q60614).
T4 sequence (whole entry): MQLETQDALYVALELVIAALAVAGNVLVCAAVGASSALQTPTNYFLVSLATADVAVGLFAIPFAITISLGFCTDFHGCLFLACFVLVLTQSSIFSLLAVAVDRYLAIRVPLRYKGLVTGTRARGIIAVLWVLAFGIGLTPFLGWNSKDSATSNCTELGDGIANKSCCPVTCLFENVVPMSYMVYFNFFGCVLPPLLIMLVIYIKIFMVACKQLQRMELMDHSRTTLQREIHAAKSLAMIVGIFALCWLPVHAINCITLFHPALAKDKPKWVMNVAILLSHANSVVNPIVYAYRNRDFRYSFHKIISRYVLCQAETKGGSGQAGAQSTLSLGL
The experiment in a line: Antagonist activity at mouse adenosine A2B receptor expressed in NIH3T3 cells assessed as inhibition of NECA-induced cAMP accumulation. It counts as functional, cell-based. The method in brief:
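Mouse NIH/3T3 cells stimulated with NECA (1 nM to 100 µM) without or with increasing antagonist concentrations; cAMP accumulation measured. KB obtained by Schild analysis; mean ± SEM of three experiments in duplicate.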
(Changes in cAMP serve as a functional read-out for many G protein-coupled receptors.)

A short description of data set [9]: Cmax in Sprague-Dawley rat at 2 mg/kg, po. It counts as ADME, organism-based. Further details: dose 2 mg/kg, route oral. The following applies: in vivo.
Data set [10] in a line: Half life in Sprague-Dawley rat at 2 mg/kg, po. The arrangement: dose 2 mg/kg, route oral. The settings on record: in vivo. Format: ADME, organism-based.

What is called Ki is the equilibrium dissociation constant of an inhibitor or competing ligand from its target. The term Kb denotes the equilibrium dissociation constant of an antagonist, usually derived from a functional assay. As usually defined, the Cmax is the highest concentration seen after dosing. The term half-life denotes the time in which the quantity being followed falls by half.

Sequence of Adenosine receptor A2a (P29274 whole entry): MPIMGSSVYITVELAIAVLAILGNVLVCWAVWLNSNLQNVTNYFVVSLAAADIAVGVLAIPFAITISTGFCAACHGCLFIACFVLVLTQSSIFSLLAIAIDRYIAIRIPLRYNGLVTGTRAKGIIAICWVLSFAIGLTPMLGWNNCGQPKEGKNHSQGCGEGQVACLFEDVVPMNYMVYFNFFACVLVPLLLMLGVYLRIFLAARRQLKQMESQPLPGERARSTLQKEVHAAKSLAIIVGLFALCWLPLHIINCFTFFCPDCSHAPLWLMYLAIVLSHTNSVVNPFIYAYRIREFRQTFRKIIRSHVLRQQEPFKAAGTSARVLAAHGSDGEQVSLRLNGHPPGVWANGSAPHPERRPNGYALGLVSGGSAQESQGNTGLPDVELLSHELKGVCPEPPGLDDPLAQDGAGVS

Take `CCn1c(=O)n(CC2CC2)c(=O)c2[nH]c(-c3cnn(Cc4ccc(C(F)(F)F)nc4)c3)nc21`: the Ratio Ki is 80 in data set [1], 142 in data set [6] and 25 in data set [7]. Moreover, the Ki in [2] was determined as 16 nM; in data set [3], 1280 nM; in data set [4], 2280 nM; in [5], 400 nM.

As for `CCCn1c(=O)c2[nH]c(-c3cnn(Cc4cccc(C(F)(F)F)c4)c3)nc2n(CC)c1=O` [GS 6201], the Ratio Ki is 88 in data set [1], 149 in [6] and 48 in [7]. Moreover, the Ki in data set [2] came to 22 nM; in data set [3], 1940 nM; in data set [4], 3280 nM; in data set [5], 1070 nM. In data set [8], the Kb was determined as 2 nM. This compound also came in with a Cmax in data set [9] of 1110 ng/mL. Also, the half-life in data set [10] was 4.25 h.

For `CCn1c(=O)n(CC(C)C)c(=O)c2[nH]c(-c3cnn(Cc4cccc(C(F)(F)F)c4)c3)nc21`, the Ratio Ki was found to be 57 in data set [1], 99 in data set [6] and 23 in data set [7]. The Ki in data set [2] was 11 nM; in data set [3] it was 631 nM; in data set [4], 1090 nM; in [5] it was 250 nM.

On to `CCCn1c(=O)c2[nH]c(-c3cnn(Cc4nc(-c5ccc(Cl)cc5)no4)c3)nc2n(CC)c1=O`, for which the Ratio Ki in data set [1] stood at 56; in data set [6], 236; in [7] it was 25. Further, the Ki in data set [2] came out at 16 nM; in data set [3], 910 nM; in data set [4], 3780 nM; in data set [5] it was 413 nM.

Take `CCn1c(=O)c2[nH]c(-c3cnn(Cc4cccc(F)c4)c3)nc2n(C)c1=O`: the Ratio Ki in data set [1] turned out to be 58; in data set [6] it was 38; in [7], 47. Besides, the Ki in data set [2] is 6 nM; in [3], 350 nM; in data set [4] it was 231 nM; in data set [5] it was 282 nM.

In the case of `CCn1c(=O)n(CC(C)C)c(=O)c2[nH]c(-c3cnn(Cc4ccc(C(F)(F)F)nc4)c3)nc21`, the Ratio Ki in [1] was 180; in [6] it was 270; in data set [7], 17. In addition, the Ki in data set [2] is 20 nM; in [3], 3590 nM; in data set [4] it was 5410 nM; in data set [5], 350 nM.

Take `Cn1c(=O)n(CC2CC2)c(=O)c2[nH]c(-c3cnn(Cc4ccccc4)c3)nc21`: the Ratio Ki stood at 14 in [1], 13 in data set [6] and 8 in data set [7]. For the same compound, the Ki in data set [2] came to 11 nM; in data set [3], 154 nM; in data set [4], 149 nM; in data set [5], 91 nM.

With `CC(C)Cn1c(=O)c2[nH]c(-c3cnn(Cc4ccccc4)c3)nc2n(C)c1=O`, the Ratio Ki is 16 in data set [1], 19 in data set [6] and 9 in [7]. Moreover, the Ki was found to be 21 nM in [2], 347 nM in data set [3], 408 nM in data set [4] and 204 nM in data set [5].

On to `CCCn1c(=O)c2[nH]c(-c3cnn(Cc4cc(-c5ccc(C(F)(F)F)cc5)on4)c3)nc2n(CC)c1=O`, for which the Ratio Ki stood at 87 in data set [1], 94 in data set [6] and 152 in data set [7]. The Ki stood at 25 nM in data set [2], 2190 nM in [3], 2370 nM in [4] and 3810 nM in data set [5].

Regarding `CCn1c(=O)c2[nH]c(-c3cnn(Cc4ccccc4)c3)nc2n(C)c1=O`, the Ratio Ki in data set [1] amounted to 130; in data set [6], 36; in data set [7] it was 46. The Ki in [2] worked out at 2 nM; in [3], 260 nM; in [4], 73 nM; in [5], 92 nM.

Turning to `CCn1c(=O)n(CC(C)C)c(=O)c2[nH]c(-c3cnn(Cc4cccc(F)c4)c3)nc21`, the Ratio Ki in data set [1] was found to be 47; in [6], 124; in data set [7] it was 10. For the same compound, the Ki in data set [2] worked out at 31 nM; in data set [3], 1480 nM; in [4] it was 3850 nM; in data set [5], 324 nM.

For the compound `CCCn1c(=O)c2[nH]c(-c3cnn(Cc4ccc(C)nc4)c3)nc2n(CC)c1=O`, the Ratio Ki amounted to 33 in data set [1], 15 in data set [6] and 6 in [7]. Moreover, the Ki was 45 nM in data set [2], 1520 nM in data set [3], 670 nM in data set [4] and 290 nM in [5].

Take `Cn1c(=O)n(CC2CC2)c(=O)c2[nH]c(-c3cnn(Cc4cccc(F)c4)c3)nc21`: the Ratio Ki worked out at 26 in data set [1], 10 in data set [6] and 5 in data set [7]. For the same compound, the Ki stood at 7 nM in data set [2], 185 nM in [3], 73 nM in data set [4] and 35 nM in data set [5].

For the compound `CCn1c(=O)n(CC2CC2)c(=O)c2[nH]c(-c3cnn(Cc4cccc(C(F)(F)F)c4)c3)nc21`, the Ratio Ki in data set [1] is 10; in data set [6], 12; in data set [7] it was 15. Besides, the Ki amounted to 22 nM in [2], 218 nM in [3], 272 nM in data set [4] and 326 nM in data set [5].

With `CCCn1c(=O)c2[nH]c(-c3cnn(Cc4ccc(C(F)(F)F)nc4)c3)nc2n(CC)c1=O`, the Ratio Ki in data set [1] was 139; in data set [6] it was 125; in data set [7] it was 24. In addition, the Ki was 18 nM in data set [2], 2500 nM in data set [3], 2250 nM in data set [4] and 440 nM in [5]. Also, in data set [9], the Cmax came out at 671 ng/mL. Moreover, the half-life in [10] was 9.7 h.

With `CCCn1c(=O)c2[nH]c(-c3cnn(Cc4cccc(F)c4)c3)nc2n(C)c1=O`, the Ratio Ki came out at 22 in [1], 10 in data set [6] and 7 in [7]. Further, the Ki turned out to be 13 nM in data set [2], 290 nM in data set [3], 139 nM in data set [4] and 95 nM in data set [5].
